Laboratory results published in ChEMBL document CHEMBL4396890, “Synthesis, Biological Evaluation, Structure-Activity Relationship, and Mechanism of Action Studies of Quinoline-Metronidazole Derivatives Against Experimental Visceral Leishmaniasis” (J Med Chem, 2019).
Active and inactive are the calls of the source. The rule behind the calls is not given here.

Columns and labels:
Leishmania donovani [1] = test: Antileishmanial activity against Leishmania donovani MHOM/IN/80/Dd8 promastigotes harboring luciferase reporter gene after 48 hrs by Steady-Glo luminescence assay relative to control; format: functional
Summary of the method: (§1)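 Luciferase-expressing L. donovani Dd8 promastigotes were grown at 24 °C in M199 with 10% heat-inactivated FBS and G418 20 μg/mL. They were treated at varied concentrations for 24 and 48 h, and inhibition was read as relative luminescence units versus untreated control. IC50 was from dose–response; screening values are mean ± SD of at least three experiments in duplicate.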

Leishmania donovani [2] = test: Antileishmanial activity against Leishmania donovani MHOM/IN/80/Dd8 promastigotes infected in ip dosed BALB/c mouse assessed as reduction in parasite load in spleen administered once daily for 5 days measured 7 days post dose by giemsa staining-based assay; format: functional, organism-based
Summary of the method: (§2)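 Hamster-passaged strain was transformed to promastigotes. Stationary-phase cells (2 × 10^7 in 0.2 mL PBS) were injected into the tail vein of BALB/c mice. From day 15 post-infection, mice received compound ip in 8% DMSO in PBS for 5 consecutive days, 5 mice per group. Mice were killed day 7 post-treatment. Liver and spleen burden was read from Giemsa-stained stamp smears as LDU.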

[3] = Stability in rat liver microsomes assessed as parent compound remaining at 10 ug/ml preincubated for 5 mins followed by NADPH addition measured after 60 mins by UPLC analysis; format: ADME, Microsome; conditions: read-out: Stability
Summary of the method: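 Compound incubated with rat liver microsomes and the percentage remaining was followed over time up to 60 min. In vitro half-life and related parameters were derived from a plot of the natural log of percent remaining against incubation time.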

[4] = Cytotoxicity against mouse J774 cells assessed as cell viability up to 50 uM measured after 48 hrs by MTT assay relative to control; format: cell-based; conditions: read-out: Activity
Summary of the method: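 Vero cells and J774 macrophages were exposed to 12.5−400 μM compound for 48 h. Viability was read by MTT. CC50 was derived from the curve. Mean ± SD, n = 3 experiments in replicate.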

Leishmania donovani [5] = test: Antileishmanial activity against Leishmania donovani MHOM/IN/80/Dd8 amastigotes harboring luciferase reporter gene infected in mouse J774 cells at 25 uM after 48 hrs by Steady-Glo luminescence assay relative to control; format: functional; conditions: MHOM/IN/80/Dd8, J774, 48 h
Summary of the method: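 Infection of J774 macrophages with L. donovani Dd8 promastigotes at a 1:8 cell:parasite ratio. Compounds were diluted 2-fold in RPMI over 3.125–100 μM final and applied for 48 h. Amastigote inhibition was read by luciferase (RLU) or by Giemsa count of amastigotes per 100 macrophages. IC50 was from dose–response; n = 3 independent experiments done in replicate.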

Leishmania donovani [6] = test: Antileishmanial activity against Leishmania donovani MHOM/IN/80/Dd8 promastigotes harboring luciferase reporter gene at 50 uM after 48 hrs by Steady-Glo luminescence assay relative to control; format: functional; conditions: MHOM/IN/80/Dd8, 48 h; summary of the method: as §1
Leishmania donovani [7] = test: Antileishmanial activity against Leishmania donovani MHOM/IN/80/Dd8 promastigotes harboring luciferase reporter gene after 48 hrs by MTT assay; format: functional, organism-based; conditions: for IC50: MHOM/IN/80/Dd8, 48 h
Summary of the method: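 Luciferase-expressing L. donovani Dd8 promastigotes were grown at 24 °C in M199 with 10% heat-inactivated FBS and G418 20 μg/mL. They were exposed to a range of concentrations for 48 h, and viability was read by MTT absorbance as percent of untreated control. IC50 was from dose–response; n = 3 independent experiments done in replicate.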

[8] = Stability in rat plasma assessed as parent compound remaining at 10 ug/ml measured after 2 hrs by UPLC analysis; format: ADME, cell-free; conditions: read-out: Stability
[9] = Toxicity in BALB/c mouse infected with Leishmania donovani MHOM/IN/80/Dd8 promastigotes assessed as effect on health at 12.5 to 200 mg/kg, ip administered once daily for 5 days measured up to 7 days post dose; format: organism-based; conditions: in vivo
Summary of the method: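 BALB/c mice (20 ± 2 g) were infected by tail-vein injection of 2 × 10^7 stationary-phase promastigotes. At day 15 they received ip doses in 8% DMSO/PBS for 5 consecutive days and were killed at day 7 post-treatment. Survival, general health and body weight were monitored; 5 mice per group.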

Leishmania donovani [10] = test: Antileishmanial activity against Leishmania donovani MHOM/IN/80/Dd8 promastigotes harboring luciferase reporter gene at 100 uM after 48 hrs by Steady-Glo luminescence assay; format: functional, organism-based; summary of the method: as §1
Leishmania donovani [11] = test: Induction of mitochondrial potential loss in Leishmania donovani MHOM/IN/80/Dd8 promastigotes assessed as shift in red to green fluorescence at 50 uM after 12 hrs by JC1 dye-based flow cytometry (reference value: 7.37%); format: functional
Summary of the method: (§3)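 Exponential-phase promastigotes were incubated with 50 μM compound for 6−48 h, or 0.1% DMSO vehicle. CCCP (50 μM) served as positive control. After JC-1 staining, the red-to-green fluorescence shift was measured by flow cytometry.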

Leishmania donovani [12] = test: Induction of apoptosis in Leishmania donovani MHOM/IN/80/Dd8 promastigotes assessed as late apoptotic cells at 50 uM measured after 48 hrs by Annexin V-FITC/propidium iodide staining based assay (reference value: 0.02%); format: functional
Leishmania donovani [13] = test: Induction of mitochondrial potential loss in Leishmania donovani MHOM/IN/80/Dd8 promastigotes assessed as shift in red to green fluorescence at 50 uM after 6 hrs by JC1 dye-based flow cytometry (reference value: 7.37%); format: functional; summary of the method: as §3
Leishmania donovani [14] = test: Antileishmanial activity against Leishmania donovani MHOM/IN/80/Dd8 promastigotes infected in BALB/c mouse assessed as reduction in parasite load in liver at 100 mg/kg, ip administered once daily for 5 days measured 7 days post dose by giemsa staining-based assay relative to control; format: functional; set-up: scale not given: the % may be the effect or the level left; summary of the method: as §2
[15] = Half life in BALB/c mouse at 50 mg/kg, po administered via gavage by LC-MS/MS analysis; format: ADME, organism-based; conditions: in vivo
Leishmania donovani [16] = test: Induction of reactive oxygen species generation in Leishmania donovani MHOM/IN/80/Dd8 promastigotes at 50 uM measured after 24 hrs by H2DCFDA probe-based flow cytometry (reference value: 7%); format: functional
Leishmania donovani [17] = test: Antileishmanial activity against Leishmania donovani MHOM/IN/80/Dd8 promastigotes infected in BALB/c mouse assessed as reduction in parasite load in spleen at 100 mg/kg, ip administered once daily for 5 days measured 7 days post dose by giemsa staining-based assay relative to control; format: functional; set-up: scale not given: the % may be the effect or the level left; summary of the method: as §2
Leishmania donovani [18] = test: Antileishmanial activity against Leishmania donovani MHOM/IN/80/Dd8 amastigotes harboring luciferase reporter gene infected in mouse J774 cells assessed as stimulation of host immunity by measuring change in IL10 level at 50 uM after 48 hrs by ELISA; format: functional, organism-based
Summary of the method: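 Infected J774 macrophages (24 h infection) were treated with 50 μM compound for 48 h. Culture supernatants were assayed by ELISA for TNF-α and IL-12 (Th1) and for TGF-β and IL-10 (Th2), compared with infected untreated cells.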

Leishmania donovani [19] = test: Induction of apoptosis in Leishmania donovani MHOM/IN/80/Dd8 promastigotes assessed as increase in meta-caspase activity at 50 uM using BOC-GRR-AMC as substrate preincubated for 1 hr followed by substrate addition and measured after 2 hrs by fluorometric assay relative to control; format: functional
Summary of the method: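 Log-phase promastigotes treated with 50 μM for 24 and 48 h, with or without 1 h pretreatment with antipain (1 μM) or zVAD-fmk (100 μM). Vehicle control was 0.1% DMSO. Metacaspase activity in cell lysates measured with fluorogenic BOC-GRR-AMC, given as relative fluorescence units per mg protein.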

SMILES | Imax (Leishmania donovani [1]) [%] | Activity (Leishmania donovani [2]) | remaining at 1 h, 10 ug/ml [3] [%] | viability at 48 h [4] [%] | inhibition at 25 µM (Leishmania donovani [5]) [%] | inhibition at 50 µM (Leishmania donovani [6]) [%] | inhibition (Leishmania donovani [7]) | IC50 (Leishmania donovani [7]) [µM] | remaining at 2 h, 10 ug/ml [8] [%] | Activity [9] | inhibition (Leishmania donovani [10]) | Activity (Leishmania donovani [11]) [%] | Activity (Leishmania donovani [12]) [%] | Activity (Leishmania donovani [13]) [%] | Activity (Leishmania donovani [14]) [%] | half-life [15] [h] | Activity (Leishmania donovani [16]) [%] | Activity (Leishmania donovani [17]) [%] | Activity (Leishmania donovani [18]) | fold change (FC) (Leishmania donovani [19])
Cc1cc(-c2cccc(OCCn3c([N+](=O)[O-])cnc3C)c2)nc2ccccc12 | >93 | Dose-dependent effect | 72.8 | > 92 | 75.2 | 94.7 | Dose-dependent effect | 9.4 | 68.2 | Non-Toxic | Active | – | – | – | – | – | – | – | – | –
Cc1cc(-c2ccc(OCCn3c([N+](=O)[O-])cnc3C)cc2)nc2ccccc12 | >93 | Dose-dependent effect | 76 | > 92 | 83.2 | 94.4 | Dose-dependent effect | 5.3 | 88.5 | Non-Toxic | Active | 33.15 | 0.41 | 23.15 | 82.5 | 4.02 | 41.41 | 81.7 | inactive | 3.8
